SENP6 inh – SENP6 protease inhibitors, primary screen, biochemical, luminescence, uHTS. Sentrin-specific protease 6 (Homo sapiens), Q9GZR1. Recombinant SENP6 catalytic domain, aminoluciferin luminescence. inhibition, % at 10 µM. 330,000 compounds, 1.8% hits;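 active = inhibition above about 50% at the single tested dose, limit read from the data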
Target sequence (Q9GZR1 628-1112 limits assumed): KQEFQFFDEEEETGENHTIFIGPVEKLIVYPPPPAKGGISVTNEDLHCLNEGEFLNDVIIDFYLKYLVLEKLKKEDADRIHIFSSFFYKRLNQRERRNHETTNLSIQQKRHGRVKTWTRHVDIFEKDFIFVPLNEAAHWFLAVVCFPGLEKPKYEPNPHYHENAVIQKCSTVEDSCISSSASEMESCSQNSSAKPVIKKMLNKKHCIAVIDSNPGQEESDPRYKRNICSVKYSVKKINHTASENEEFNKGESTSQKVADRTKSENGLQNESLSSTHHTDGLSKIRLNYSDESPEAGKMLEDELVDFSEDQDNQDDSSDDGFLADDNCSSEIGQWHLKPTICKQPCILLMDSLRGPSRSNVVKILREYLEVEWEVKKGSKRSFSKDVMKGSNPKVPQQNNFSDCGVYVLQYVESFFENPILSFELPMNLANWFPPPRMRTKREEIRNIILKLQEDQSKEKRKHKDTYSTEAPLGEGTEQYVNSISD
SENP8 block-1 – human SENP8 protease inhibitors, primary screen, biochemical, fluorescence, Nedd8 protein substrate, uHTS; Sentrin-specific protease 8 (Homo sapiens), Q96LD8; AID 602440, 2012; recombinant SENP8; 360,000 compounds, 0.64% hits; inhibition, % at 20 µM; in the data active = inhibition mostly above about 40%, no sharp cut-off; inactive = mostly below about 27%
NRP1-CendR mod – modulators of CendR peptide binding to NRP-1, primary screen, biochemical, fluorescence polarization, uHTS; FAM-RPARPAR peptide binding to NRP-1; inhibition, % at 25 µM; 360,000 compounds, 0.85% hits;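 active = inhibition or corrected inhibition above about 18%, plus a signal ratio from 0.5 to 1.5, limit read from the data, passing the limit was not always enough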
SENP1 inh – human SENP1 catalytic domain inhibitors, primary screen, biochemical, FRET, uHTS; AID 624204, 2012; inhibition, % at 10 µM; recombinant SENP1 catalytic domain, CyPet-SUMO1-YPet FRET cleavage; 360,000 compounds, 0.21% hits;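 active = inhibition at least 30% at 10 µM, raw YFP signal under a set limit, fluorescence ratio 0.5 to 1.5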
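Compound: 10 µM single point, 0.5% DMSO; Test system: hSENP1 catalytic domain, recombinant; Timing: 50 min reaction at room temperature; Technique: FRET, CFP and YFP emission; Control set: no-enzyme wells low, DMSO-plus-enzyme wells high control.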
SENP8 block-2 – SENP8 protease inhibitors, primary screen, biochemical, luminescence; Sentrin-specific protease 8 (Homo sapiens), Q96LD8; inhibition, % at 10 µM; 330,000 compounds, 1.2% hits; purified SENP8, Z-RLRGG-aminoluciferin cleavage; in the data active = inhibition above about 50%
SENP7 inh – SENP7 protease inhibitors, primary screen, biochemical, luminescence, uHTS. Sentrin-specific protease 7 (Homo sapiens), Q9BQF6. recombinant SENP7, Z-RLRGG-aminoluciferin luminescence, 40 min. inhibition, % at 5 µM. 330,000 compounds, 1.5% hits;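 active = inhibition above about 50% at the single test dose, limit read from the data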
SENP8 confirm – SENP8 protease inhibitors, retest, confirmation, biochemical, luminescence, single concentration; shares compounds with SENP7 inh; inhibition, % at 12.5 µM; Recombinant SENP8, Z-RLRGG-aminoluciferin luminescence, 60 min; 6,200 compounds, 40% hits;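 active = mean inhibition across replicates above about 50%, limit read from the data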
SENP6 conf – SENP6 protease inhibitors, confirmation, biochemical, luminescence, single concentration; shares compounds with SENP7 inh; recombinant SENP6, Z-RLRGG-aminoluciferin luminescence; inhibition, % at 12.5 µM; 6,200 compounds, 58% hits; AID 488915, 2010
SENP7 confirm – SENP7 protease inhibitors, retest, confirmation, biochemical, luminescence, single concentration; 6,200 compounds, 69% hits; shares compounds with SENP7 inh; AID 488917, 2010; inhibition, % at 12.5 µM; recombinant SENP7, Z-RLRGG-aminoluciferin luminescence, 40 min
Casp3 SENP sel – caspase-3 protease inhibitors, confirmation, selectivity assay for SENP inhibitor project, biochemical, single concentration; shares compounds with SENP7 inh; purified caspase-3, Z-DEVD-aminoluciferin luminescence, 60 min; inhibition, % at 12.5 µM; 6,200 compounds, 60% hits; AID 488918, 2010;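 active = mean inhibition above about 50%, limit read from the data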
SENP luc ctr – luminescence interference (SENP counter-screen); inhibition, % at 12.5 µM; shares compounds with SENP7 inh; Pre-incubated SENP8/Z-RLRGG-aminoluciferin, luciferase luminescence interference; 6,200 compounds, 39% hits;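 active = mean inhibition above about 50% when retested at one dose, limit read from the data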
Numbers stand for hits; - = inactive; . = no result shown. Most compounds without a hit are left out; they make up all but 3.3% or so of the library.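 Rule for the calls, unless noted: active = mean inhibition above about 50% in the one-dose retest (limit read from the data); inactive = the rest.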

SMILES	SENP6 inh	SENP8 block-1	NRP1-CendR mod	SENP1 inh	SENP8 block-2	SENP7 inh	SENP8 confirm	SENP6 conf	SENP7 confirm	Casp3 SENP sel	SENP luc ctr
Cc1oc2ccc(OCc3ccccc3F)cc2c1C(=O)O	77	-	-	-	53	-	61	57	83	74	69
CCCS(=O)(=O)NC(=O)C1(C)CCN(C(=O)c2cc(F)ccc2C)C1 (configuration not stated)	.	-	-	-	.	.	.	.	.	.	.
Cc1nnsc1C(=O)N/N=C/c1ccc(OC(F)(F)F)cc1	-	-	-	-	-	54.8	-	-	-	-	-
COc1ccc(C(=O)/C=C/Nc2cc(C)ccn2)cc1	95	-	-	-	95	95	-	99	103	96	-
CCOc1ccc(CCN2C(=O)C(=O)N([C@@H](CC(C)C)CN3CCC[C@H]3CN3C(=O)C(=O)NC[C@@H]3CC(C)C)C[C@@H]2Cc2ccc(O)cc2)cc1	.	-	-	-	.	.	.	.	.	.	.
CN(CC(=O)Nc1ccccc1Cl)C(=O)CN1C(=O)NC(c2ccccc2)(c2ccccc2)C1=O	-	-	-	-	-	-	.	.	.	.	.
CS(=O)(=O)N(CC(=O)N1CCc2ccccc2C1)Cc1ccccc1	-	-	-	-	-	-	.	.	.	.	.
O=C(c1c(O)c2ccccc2oc1=O)C1CCCCC1	-	-	-	-	-	-	.	.	.	.	.
O=C(CNc1cccc(S(=O)(=O)N2CCCCC2)c1)Nc1ccc(C(F)(F)F)cc1	.	-	-	-	.	.	.	.	.	.	.
O=C(Nc1ccc(-c2nnc(-c3ccccc3)o2)cc1)C(F)(F)F	76.3	-	-	-	65.9	91.0	-	-	-	-	-
O=C(Oc1ccc(-c2cn3c(n2)SCC3)cc1)c1ccccc1	-	-	-	-	-	71	-	-	-	51	-
Cc1nc2c(OCc3ccc(C#N)cc3)cccn2c1N(C)Cc1cccs1	.	-	-	-	.	.	.	.	.	.	.
O=C(Nc1cc([N+](=O)[O-])ccc1O)c1ccc2c(c1)C(=O)N(Cc1ccco1)C2=O	82	-	-	-	76	-	-	84	74	77	84
COC(=O)Cc1ccc(NC(=S)NCC(C)C)cc1	-	-	-	-	-	-	.	.	.	.	.
Cc1ccc(NC(=O)c2ccc3c(c2)OCCO3)nc1	56	-	-	-	-	54	-	-	81	81	60
CCCCCOC(=O)Cn1c(=O)oc2ccccc21	-	-	-	-	-	-	.	.	.	.	.
Cc1ccc(/C=N/Nc2nc3ccccc3[nH]2)s1	56	-	29	-	56	-	68	61	84	-	71
C[C@@H]1CN([C@H](C)CO)C(=O)c2cc(Br)cnc2O[C@@H]1CN(C)C(=O)c1cccc(F)c1	.	-	-	-	.	.	.	.	.	.	.
Cc1sc(NC(=O)c2ccc(Cl)s2)c(C(N)=O)c1C	59.7	-	-	-	-	52.2	-	-	-	-	-
O=C(Nc1ccccc1C(=O)Nc1ccc(F)cc1)c1ccco1	-	-	-	-	-	-	.	.	.	.	.
O=C(/C=C/Nc1ccc([N+](=O)[O-])cc1)c1ccc(Br)cc1	-	-	-	-	-	-	.	.	.	.	.
O=C(COC(=O)c1ccccn1)Nc1ncc(C(F)(F)F)cc1Cl	-	-	-	-	-	-	.	.	.	.	.
c1ccc(OCc2nc3ccccc3s2)cc1	92.8	-	-	-	87.6	95.3	84.8	95.6	100.6	91.2	84.2
COC(=O)c1ccc(OCC(=O)c2ccccc2)cc1	-	-	-	-	-	57.1	52.1	51.0	84.2	72.6	61.5
COc1ccc(/C=C2\Oc3ccccc3C2=O)cc1	93	-	-	-	92	97	-	94	101	94	88
SMILES	SENP6 inh	SENP8 block-1	NRP1-CendR mod	SENP1 inh	SENP8 block-2	SENP7 inh	SENP8 confirm	SENP6 conf	SENP7 confirm	Casp3 SENP sel	SENP luc ctr
CCOC(=O)c1sc(=NC(=O)c2ccc(Cl)s2)n(C)c1C	-	-	-	-	-	53.2	-	-	-	-	-
Nc1ccc2nn(-c3ccc(F)cc3)nc2c1	88	-	-	-	84	57	61	76	94	72	-
COc1ccc(NC(=O)c2cccc(Oc3ccccc3)c2)cn1	72	-	-	-	-	62	52	52	83	-	-
CC(=O)Nc1cccc(NC(=O)Nc2ccc(F)cc2F)c1	-	-	-	-	-	-	.	.	.	.	.
CCOC(=O)C1CCN(C2=C(NS(=O)(=O)c3ccc(Br)cc3)C(=O)c3ccccc3C2=O)CC1	53	50	-	-	-	-	-	-	-	-	-
COC(=O)C[C@@H]1C[C@@H]2c3cc(NS(=O)(=O)c4ccc(F)cc4)ccc3O[C@@H]2[C@H](CO)O1	.	-	-	-	.	.	.	.	.	.	.
CC(=O)c1sc(NC(=O)c2cc(=O)c3ccccc3o2)nc1C	82.3	-	-	-	67.0	64.4	79.3	81.7	96.2	90.3	-
Cc1cccc(NCC(=O)N/N=C\c2cccc(Oc3ccccc3)c2)c1	-	-	-	-	-	-	.	.	.	.	.
Cc1ccnc(NC(=O)c2ccc3c(c2)OCO3)c1	69	-	-	-	80	92	-	87	98	96	87
CCOc1ccccc1Nc1nc(-c2sc(NC(=O)c3cccc(Cl)c3)nc2C)cs1	84	-	-	-	68	77	-	-	-	-	-
CC(C)(C)c1ccc(CC(=O)N2CCC2(C)C(=O)Nc2cccc3c2CCCC3)cc1 (configuration not stated)	.	-	-	-	.	.	.	.	.	.	.
CCCC(=O)Nc1ccc(C2C(=O)c3ccccc3C2=O)cc1	74.7	-	-	-	56.4	-	-	79.7	94.0	93.2	80.4
CC(=O)Nc1ccc(N=Cc2c(O)c(C(=O)Nc3ccccc3)cc3ccccc23)cc1	-	.	.	.	72	-	-	-	-	-	-
